# ChEMBL document CHEMBL1144484, “High selective leishmanicidal activity of 3-hydroxy-2-methylene-3-(4-bromophenyl)propanenitrile and analogous compounds” (Eur J Med Chem, 2007)
# What was measured:
# Leishmania amazonensis [1] = test: Antileishmanial activity against GFP tagged Leishmania amazonensis Josefa amastigote infected mouse peritoneal macrophages at 50 uM after 72 hrs; format: functional
# Outline: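 GFP L. amazonensis (Josefa)-infected mouse peritoneal macrophages (10⁶ cells, 5 × 10⁶ promastigotes, 4 h at 37 °C), washed, exposed to compound for 72 h in 1% DMSO. Monolayer fluorescence measured. Percent inhibition scaled between untreated infected cells and uninfected macrophages. Vehicle control was 1% DMSO. Triplicate means with SD.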
# Leishmania amazonensis [2] = test: Antileishmanial activity against GFP tagged Leishmania amazonensis Josefa promastigote at 50 uM; format: functional
# Outline: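 Triplicate wells of 10⁵ GFP-transfected promastigotes in DMEM with 5% serum and 1% DMSO, with compound, held 72 h at 27 °C. Fluorescence intensity read on a plate fluorometer. Results given as percent inhibition, mean of triplicates with SD.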
# [3] = Cytotoxicity against mouse peritoneal macrophages assessed as LDH release at 50 uM after 48 hrs; format: cell-based; details: peritoneal macrophage cell
# Outline: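 Uninfected adherent mouse peritoneal macrophages exposed to compound for 48 h at 37 °C. LDH released into the medium measured with a commercial kit. 2% Triton X-100 set maximum release and 1% DMSO set minimum. Triplicate means with SD.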
# [4] = tested on: Peritoneal macrophage cell; test: Effect on nitric oxide production in mouse peritoneal macrophages at 50 uM after 48 hrs; format: functional
# Outline: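 Supernatants from mouse peritoneal macrophage cultures incubated 48 h with compound. Nitrite measured by a modified Griess method. IFN-gamma at 10 U/ml served as positive control. Triplicate means.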
# Leishmania amazonensis [5] = test: Antiamastigote activity against GFP tagged […] amastigote infected mouse peritoneal macrophages; format: functional, organism-based
# Outline: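 Mouse peritoneal macrophages (10⁶) infected 4 h at 37 °C with 5 × 10⁶ GFP-expressing L. amazonensis (Josefa) promastigotes, washed, then cultured 72 h with compound in 1% DMSO. Monolayer fluorescence read as parasite growth. Uninfected macrophages set maximum inhibition and untreated infected cells set minimum. IC50 obtained by linear regression.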
IC50 (Leishmania amazonensis [5]) [µM],Compound,Activity (Leishmania amazonensis [1]) [%],Activity (Leishmania amazonensis [2]) [%],Activity [3] [%],Activity [4] [µM]
–,C=C(C#N)C(O)c1ccc(C(F)(F)F)cc1 (stereo unspecified),86,62.8,36.3,-4
–,C=C(C#N)C(O)c1ccc2c(c1)OCO2 (stereo unspecified),9.1,25.5,0,-2.1
–,C=C(C(=O)OC)C(O)c1ccc([N+](=O)[O-])cc1 (stereo unspecified),80.6,67.3,41.6,-3.7
–,C=C(C(=O)OC)C(O)c1ccccc1 (stereo unspecified),14.4,37.6,0,-2.1
–,C=C(C(=O)OC)C(O)c1ccc(F)cc1 (stereo unspecified),33.6,32.4,0,-4.8
–,C=C(C#N)C(O)c1ccc(O)c(OC)c1 (stereo unspecified),19.7,6.6,0,-2.3
–,C=C(C(=O)OC)C(O)c1cccnc1 (stereo unspecified),8.9,39.6,13.2,0.1
–,C=C(C#N)C(O)c1ccccc1OC (stereo unspecified),14.7,30,6.1,0.4
49.3,C=C(C#N)C(O)c1ccccc1 (stereo unspecified),48.1,42.2,0,-1.6
–,C=C(C#N)C(O)c1ccc([N+](=O)[O-])cc1 (stereo unspecified),93.9,47,41.7,5
–,pentostam,35.3,0,–,0
–,C=C(C(=O)OC)C(O)c1ccc(C)cc1 (stereo unspecified),28.7,32.4,0,-3.7
42.8,C=C(C(=O)OC)C(O)c1ccc(C(F)(F)F)cc1 (stereo unspecified),89,67.6,36.2,-3.5
11.2,C=C(C#N)C(O)c1ccc2ccccc2c1 (stereo unspecified),95.6,24,26.6,-7.1
–,C=C(C#N)C(O)c1cc(OC)ccc1OC (stereo unspecified),35.3,22.3,0,-4.9
12.5,C=C(C#N)C(O)c1ccc(Br)cc1 (stereo unspecified),84.3,17.5,0,2.5
–,C=C(C#N)C(OC(C)=O)c1ccc([N+](=O)[O-])cc1 (stereo unspecified),21.5,59.3,0,0
